How the values were obtained:
Mus musculus [1] = assay: Analgesic activity in albino mouse assessed as decrease in acetic acid-induced writhing at 10.24 mg/kg, po administered 1 hr prior to acetic acid challenge relative to control; assay type: functional
Outline: (§1)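 Albino mice of either sex, 18–22 g, six per group. Test agents suspended in saline with a few drops of Tween 80 and given by oral stomach tube; controls handled identically without drug. After 1 h, 0.3 ml of 1% acetic acid ip. Writhing contractions counted for 30 min, starting 5 min after injection. % protection versus control mean; mean ± SEM; one-way ANOVA with post hoc test.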

Rattus norvegicus [2] = assay: Antiinflammatory activity in albino rat assessed as inhibition of carrageenan-induced paw edema at 0.029 mmol/kg, po after 4 hrs relative to indomethacin; assay type: functional
Outline: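 Rat carrageenan paw edema: oral 0.029 mmol/kg in saline/Tween 80, 1 h before subplantar 0.1 ml 1% carrageenan into the right hind paw; six rats per group. Potency is % inhibition of the test compound divided by % inhibition of indomethacin at 4 h.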

Rattus norvegicus [3] = assay: Gastrointestinal toxicity in albino rat assessed as ulcerogenic index at 0.029 mmol/kg, po after 5 hrs; assay type: organism-based; conditions: in vivo
Outline: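 Adult albino rats of either sex (120–150 g), 6 per group, got the test compounds orally by stomach tube as a suspension in saline with a few drops of tween 80. They were the same rats used in the carrageenan paw-edema test. Stomachs were then opened along the great curvature and examined for lesions or bleeding. Ulceration was recorded as the number of rats with ulcers out of 6.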

Rattus norvegicus [4] = assay: Antiinflammatory activity in albino rat assessed as inhibition of carrageenan-induced paw edema at 0.029 mmol/kg, po after 3 hrs relative to control; assay type: functional
Outline: (§2)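 Adult albino rats of either sex, 120–150 g, six per group. Compounds at 0.029 mmol/kg suspended in saline with a few drops of Tween 80 and given by oral stomach tube. After 1 h, 0.1 ml of freshly prepared 1% carrageenan in saline injected subplantar into the right hind paw. Paw thickness measured at 1–4 h; % edema inhibition versus control; mean ± SEM; ANOVA.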

Rattus norvegicus [5] = assay: Antiinflammatory activity in albino rat assessed as inhibition of carrageenan-induced paw edema at 0.029 mmol/kg, po after 4 hrs relative to control; assay type: functional; outline: as §2
Rattus norvegicus [6] = assay: Antiinflammatory activity in albino rat assessed as inhibition of carrageenan-induced paw edema at 0.029 mmol/kg, po after 2 hrs relative to control; assay type: functional; outline: as §2
Rattus norvegicus [7] = assay: Antiinflammatory activity in albino rat assessed as inhibition of carrageenan-induced paw edema at 0.029 mmol/kg, po after 1 hr relative to control; assay type: functional; outline: as §2
Mus musculus [8] = assay: Analgesic activity in albino mouse assessed as decrease in acetic acid-induced writhing at 11.75 mg/kg, po administered 1 hr prior to acetic acid challenge relative to control; assay type: functional; outline: as §1
Mus musculus [9] = assay: Analgesic activity in albino mouse assessed as decrease in acetic acid-induced writhing at 8.12 mg/kg, po administered 1 hr prior to acetic acid challenge relative to control; assay type: functional; outline: as §1
Rattus norvegicus [10] = assay: Antiinflammatory activity in albino rat assessed as inhibition of carrageenan-induced paw edema at 20 mg/kg, po; assay type: functional
Outline: (§3)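 Rat carrageenan paw edema with oral dosing at 10, 15, 20 and 25 mg/kg, suspended in saline with Tween 80, 1 h before subplantar 0.1 ml 1% carrageenan into the right hind paw. % edema inhibition versus control at each dose; IC50 (mg/kg) derived from these four doses.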

Rattus norvegicus [11] = assay: Antiinflammatory activity in albino rat assessed as inhibition of carrageenan-induced paw edema at 10 mg/kg, po; assay type: functional; outline: as §3
Rattus norvegicus [12] = assay: Antiinflammatory activity in albino rat assessed as inhibition of carrageenan-induced paw edema at 15 mg/kg, po; assay type: functional; outline: as §3
Rattus norvegicus [13] = assay: Antiinflammatory activity in po dosed albino rat assessed as inhibition of carrageenan-induced paw edema; assay type: functional, organism-based
Outline: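 Adult albino rats of either sex, 120–150 g, groups of 6. Compound suspended in saline with a few drops of tween 80, given by oral stomach tube 1 h before subplantar injection of freshly prepared 1% carrageenan (0.1 ml) in saline into right hind paw. Paw thickness read at 1–4 h; % edema inhibition versus carrageenan control; mean ± SEM, one-way ANOVA with post hoc test.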

Rattus norvegicus [14] = assay: Antiinflammatory activity in albino rat assessed as inhibition of carrageenan-induced paw edema at 25 mg/kg, po; assay type: functional; outline: as §3
Mus musculus [15] = assay: Analgesic activity in albino mouse assessed as decrease in acetic acid-induced writhing at 7.69 mg/kg, po administered 1 hr prior to acetic acid challenge relative to control; assay type: functional; outline: as §1
Mus musculus [16] = assay: Analgesic activity in albino mouse assessed as decrease in acetic acid-induced writhing at 8.04 mg/kg, po administered 1 hr prior to acetic acid challenge relative to control; assay type: functional; outline: as §1
Mus musculus [17] = assay: Analgesic activity in albino mouse assessed as decrease in acetic acid-induced writhing at 8.36 mg/kg, po administered 1 hr prior to acetic acid challenge relative to control; assay type: functional; outline: as §1
Mus musculus [18] = assay: Analgesic activity in albino mouse assessed as decrease in acetic acid-induced writhing at 8.47 mg/kg, po administered 1 hr prior to acetic acid challenge relative to control; assay type: functional; outline: as §1
Mus musculus [19] = assay: Analgesic activity in albino mouse assessed as decrease in acetic acid-induced writhing at 8.33 mg/kg, po administered 1 hr prior to acetic acid challenge relative to control; assay type: functional; outline: as §1

Row | SMILES | inhibition in vivo at 10.24 mg/kg (Mus musculus [1]) | relative potency at 29 µmol/kg (Rattus norvegicus [2]) | UI (Rattus norvegicus [3]) | inhibition in vivo at 29 µmol/kg (Rattus norvegicus [4]) | inhibition in vivo at 29 µmol/kg (Rattus norvegicus [5]) | inhibition in vivo at 29 µmol/kg (Rattus norvegicus [6]) | inhibition in vivo at 29 µmol/kg (Rattus norvegicus [7]) | inhibition in vivo at 11.75 mg/kg (Mus musculus [8]) | inhibition in vivo at 8.12 mg/kg (Mus musculus [9]) | inhibition in vivo at 20 mg/kg (Rattus norvegicus [10]) | inhibition in vivo at 10 mg/kg (Rattus norvegicus [11]) | inhibition in vivo at 15 mg/kg (Rattus norvegicus [12]) | IC50 (Rattus norvegicus [13]) | inhibition in vivo at 25 mg/kg (Rattus norvegicus [14]) | inhibition in vivo at 7.69 mg/kg (Mus musculus [15]) | inhibition in vivo at 8.04 mg/kg (Mus musculus [16]) | inhibition in vivo at 8.36 mg/kg (Mus musculus [17]) | inhibition in vivo at 8.47 mg/kg (Mus musculus [18]) | inhibition in vivo at 8.33 mg/kg (Mus musculus [19])
1 | N#Cc1ccc(/N=c2\c(C#N)c3n(c(=O)n2-c2ccccc2)CCC3)cc1 | 82.9% | 0.86 | Non-toxic | 28.1% | 23.6% | 28.1% | 16.9% |  |  |  |  |  |  |  |  |  |  |  | 
2 | O=C1NC(c2ccccc2[N+](=O)[O-])NC2=C1C1CCCN1C(=O)N2c1ccccc1 (centres undefined) |  | 0.13 |  | 8.65% | 3.73% | 14.1% | 12.3% | 86.8% |  |  |  |  |  |  |  |  |  |  | 
3 | CC/N=c1/c(C#N)c2n(c(=O)n1-c1ccccc1)CCC2 |  | 1.11 | Non-toxic | 24.5% | 30.4% | 23.1% | 7.82% |  | 74.4% |  |  |  |  |  |  |  |  |  | 
4 | C/N=c1/c(C#N)c2n(c(=O)n1-c1ccccc1)CCC2 |  | 1.27 | Non-toxic | 30.2% | 34.8% | 26.5% | 19.1% |  |  | 50.8% | 36% | 43% | 17.77 mg/kg | 62.7% | 74% |  |  |  | 
5 | CCN1C(=S)N2CCCC2c2c1ncn(CC)c2=N (centres undefined) |  | 0.36 |  | 10.8% | 9.91% | 11.6% | 11.6% |  |  |  |  |  |  |  |  | 75.9% |  |  | 
6 | CCO/C=N/C1=C(C#N)C2CCCN2C(=S)N1CC (centres undefined) |  | 0.75 | Non-toxic | 20.9% | 20.5% | 19% | 12.3% |  | 88.1% |  |  |  |  |  |  |  |  |  | 
7 | N/N=C(/N)C1=C(N)N(c2ccccc2)C(=O)N2CCCC12 (centres undefined) |  | 0.84 |  | 25.9% | 23% | 27.3% | 8.97% |  |  |  |  |  |  |  |  |  | 79% |  | 
8 | C=CC/N=c1/c(C#N)c2n(c(=O)n1-c1ccccc1)CCC2 |  | 0.52 | Non-toxic | 23.1% | 14.3% | 19% | 2.23% |  |  |  |  |  |  |  |  |  |  | 81.1% | 
9 | NC1=C(/C(N)=N\O)C2CCCN2C(=O)N1c1ccccc1 (centres undefined) |  | 1 |  | 21.6% | 27.3% | 14.9% | 4.45% |  |  |  |  |  |  |  |  |  |  |  | 85.9%
